Data on 28 compounds can be found in ChEMBL document CHEMBL1153381, “Discovery of 2-(5-nitrothiazol-2-ylthio)benzo[d]thiazoles as novel c-Jun N-terminal kinase inhibitors” (Bioorg Med Chem, 2009).

Data set [1] is described as follows: Inhibition of cJNK phosphorylation by Lantha screen assay.
Data set [2] in a line: Inhibition of cJNK phosphorylation by pepJIP1 displacement DELFIA assay.
The target in data set [3] is Mitogen-activated protein kinase 14 (Homo sapiens, UniProt Q16539). Kind of data set: Inhibition of p38alpha.
The target in data set [4] is RAC-alpha serine/threonine-protein kinase (Homo sapiens) (UniProt P31749). Nature of the data set: Inhibition of AKT at 100 uM.
In a further data set the target is Furin (Homo sapiens, UniProt P09958). Nature of the data set: Inhibition of furin.
A short description of data set [5]: Inhibition of lethal factor.
The next data set relates to Liver microsomes. Kind of data set: Metabolic stability in rat liver microsomes assessed as half life. The data set is classed as ADME, Microsome. In a few lines: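 Rat liver microsomes (1 mg/mL protein) with 4 μM compound and 2 mM NADPH in 50 mM phosphate pH 7.2, after 5 min preincubation, incubated 1 h at 37.5 °C. Aliquots taken every 15 min were quenched with methanol plus internal standard and analysed by LC–MS. Run in duplicate with 2 control compounds of known half-life.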
(Microsomes from liver hold many membrane-bound enzymes, among them those of drug oxidation.)

The nature of data set [6]: Metabolic stability in rat plasma assessed as drug level remaining after 1 hr. The data set is classed as ADME, cell-free. The following applies: read-out: Stability. In a few lines:
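Fresh rat plasma with 1 μM compound (2.5% final DMSO) at 37 °C, stopped at 0, 30 and 60 min with methanol plus internal standard, analysed by LC–MS. Percent parent remaining was taken against 0 min from peak-area ratios to internal standard. Run in duplicate with a plasma-labile positive control.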

Data set [7] is described as follows: Inhibition of cJNK phosphorylation in TNF-alpha-stimulated HL60 cells by Lantha screen assay. The data set is classed as cell-based. The following applies: HL-60.

As usually defined, the pIC50 is the IC50 on a negative log10 scale, so that one unit is a factor of ten. A low value points to a high IC50. One may read the inhibition as the change of the read-out against control, counted positive when it falls. Low readings indicate a response near the control, high ones a response far below the control.

SMILES strings stand for the structures. pIC50: −log10 of the molar value. Where only a bound is given, the exact number is not on record here.

Sequence of Furin (P09958 whole entry): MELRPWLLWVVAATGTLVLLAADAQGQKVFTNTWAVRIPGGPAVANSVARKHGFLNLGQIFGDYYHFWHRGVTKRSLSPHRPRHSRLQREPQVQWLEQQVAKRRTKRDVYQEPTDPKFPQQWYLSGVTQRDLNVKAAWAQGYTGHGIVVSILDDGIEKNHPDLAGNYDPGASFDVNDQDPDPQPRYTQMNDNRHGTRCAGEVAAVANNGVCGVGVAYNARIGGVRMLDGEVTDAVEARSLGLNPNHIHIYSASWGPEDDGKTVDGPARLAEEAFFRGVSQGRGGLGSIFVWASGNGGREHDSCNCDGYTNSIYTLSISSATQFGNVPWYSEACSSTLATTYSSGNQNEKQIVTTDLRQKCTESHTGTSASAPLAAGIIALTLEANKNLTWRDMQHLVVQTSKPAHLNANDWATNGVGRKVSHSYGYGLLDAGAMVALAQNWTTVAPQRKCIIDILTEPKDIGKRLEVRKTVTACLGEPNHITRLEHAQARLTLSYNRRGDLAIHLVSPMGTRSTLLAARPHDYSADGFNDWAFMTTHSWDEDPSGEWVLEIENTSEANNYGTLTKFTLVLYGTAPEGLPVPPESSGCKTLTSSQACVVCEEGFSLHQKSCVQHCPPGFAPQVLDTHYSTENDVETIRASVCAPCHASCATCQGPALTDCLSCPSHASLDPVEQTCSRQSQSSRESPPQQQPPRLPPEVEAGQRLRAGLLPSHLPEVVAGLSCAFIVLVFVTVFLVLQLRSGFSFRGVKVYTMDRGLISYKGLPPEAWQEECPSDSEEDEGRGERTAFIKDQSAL
Sequence of Mitogen-activated protein kinase 14 (Q16539 whole entry): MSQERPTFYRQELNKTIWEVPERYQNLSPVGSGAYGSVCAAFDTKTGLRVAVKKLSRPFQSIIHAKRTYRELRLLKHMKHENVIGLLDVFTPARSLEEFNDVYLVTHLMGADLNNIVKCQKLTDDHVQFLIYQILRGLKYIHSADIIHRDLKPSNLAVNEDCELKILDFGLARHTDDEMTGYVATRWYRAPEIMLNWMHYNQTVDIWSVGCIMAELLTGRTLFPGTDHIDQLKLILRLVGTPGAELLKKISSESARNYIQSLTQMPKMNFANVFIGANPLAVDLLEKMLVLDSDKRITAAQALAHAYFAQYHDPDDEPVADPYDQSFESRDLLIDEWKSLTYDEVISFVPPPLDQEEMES
Sequence of RAC-alpha serine/threonine-protein kinase (Homo sapiens) (P31749 whole entry): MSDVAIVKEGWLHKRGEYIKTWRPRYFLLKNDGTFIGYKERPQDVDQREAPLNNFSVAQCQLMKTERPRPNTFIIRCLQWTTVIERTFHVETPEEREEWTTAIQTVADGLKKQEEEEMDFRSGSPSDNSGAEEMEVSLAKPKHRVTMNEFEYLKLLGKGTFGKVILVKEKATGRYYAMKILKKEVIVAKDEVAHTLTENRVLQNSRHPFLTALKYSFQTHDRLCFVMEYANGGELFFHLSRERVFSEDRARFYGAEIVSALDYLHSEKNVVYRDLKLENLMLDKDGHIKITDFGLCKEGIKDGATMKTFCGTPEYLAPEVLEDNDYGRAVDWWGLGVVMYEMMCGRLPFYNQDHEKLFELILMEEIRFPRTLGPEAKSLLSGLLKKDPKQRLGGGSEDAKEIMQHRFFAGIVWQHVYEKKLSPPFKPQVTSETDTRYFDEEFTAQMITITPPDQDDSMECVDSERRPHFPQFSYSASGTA

With `Nc1ncnc2nc(Sc3ncc([N+](=O)[O-])s3)[nH]c12`, the figures for the pIC50 in data set [1] and in data set [2] were 4.57 and less than 6.00, respectively.

With `Cc1nnc(Sc2nc3ccc(Cl)cc3s2)n1-c1ccc2c(c1)OCCO2`, in data set [1], the pIC50 was less than 4.30.

In data set [1], `Nc1ncnc2[nH]c(SCc3ccc(C(=O)O)cc3)nc12` had a pIC50 of 4.15.

The compound `Cn1c(Sc2nc3ccc(Cl)cc3s2)nnc1-c1cccs1` showed a pIC50 in [1] of less than 4.30.

Consider `Cn1c(Sc2nc3ccc(Cl)cc3s2)nnc1-c1ccc(Cl)cc1Cl`, for which the pIC50 in [1] is less than 4.30.

In the case of `Nc1nc(Sc2ncc([N+](=O)[O-])s2)c2nc[nH]c2n1`, the pIC50 is 4.26 in data set [1] and 6.00 in data set [2].

For the compound `O=[N+]([O-])c1cnc(Sc2nc3ncccc3s2)s1`, the pIC50 in data set [1] is 5.38; in data set [2], 6.40.

`O=C(O)c1ccc(CSc2nc3ccccc3[nH]2)cc1` showed a pIC50 in data set [1] of less than 4.00.

Turning to `O=[N+]([O-])c1cnc(Sc2nc3cc(S(=O)(=O)O)ccc3[nH]2)s1`, the pIC50 in [1] was less than 4.30.

For `O=[N+]([O-])c1cnc(Sc2nc3ccccc3[nH]2)s1`, the pIC50 in data set [1] is 5.09; in data set [2], 6.17.

As for `Cc1ccc2nc(Sc3ncc([N+](=O)[O-])s3)oc2c1`, the pIC50 in [1] was less than 4.30; in data set [2], 6.54.

`O=[N+]([O-])c1cnc(Sc2nc3ccccc3o2)s1`: the figures for the pIC50 in [1] and in [2] were 5.57 and 6.62, respectively.

As to `Cn1c(Sc2nc3ccc(Cl)cc3s2)nnc1-c1ccc2ncccc2c1`, in [1], the pIC50 is less than 4.30.

`Cc1ccc2[nH]c(Sc3ncc([N+](=O)[O-])s3)nc2c1`: the pIC50 in data set [1] is 5.42; in data set [2] it was 7.70.

For the compound `COc1ccc2[nH]c(Sc3ncc([N+](=O)[O-])s3)nc2c1`, the results for the pIC50 in data set [1] and in data set [2] were 5.33 and 6.89, respectively.

Turning to `CO/N=C(\C(=O)Sc1nc2ccccc2s1)c1csc(N)n1`, the pIC50 is less than 4.30 in data set [1] and 5.77 in [2].

As to `O=[N+]([O-])c1cnc(Sc2nc3cc(Cl)c(Cl)cc3[nH]2)s1`, the results for the pIC50 in [1] and in data set [2] were 4.64 and 5.82, respectively.

As for `COc1ccc2sc(Sc3ncc([N+](=O)[O-])s3)nc2c1`, the pIC50 in data set [1] is 5.74; in data set [2], 7.00; in data set [3] it was less than 4.00; against Furin it was less than 4.30; in data set [5], less than 4.00. For the same compound, the inhibition in data set [4] came out at 5%.

Turning to `COc1ccccc1-c1nnc(Sc2nc3ccc(Cl)cc3s2)n1-c1ccccc1`, the pIC50 in [1] was less than 4.30.

For the compound `O=[N+]([O-])c1cnc(Sc2nc3ccccc3s2)s1`, the pIC50 was 5.74 in data set [1]; 6.80 in [2]; less than 4.00 in data set [3]; less than 4.30 against Furin; less than 4.00 in data set [5]; 4.82 in data set [7]. The inhibition in data set [4] came out at 2%. The t1/2 with Liver microsomes turned out to be 1.17 h. Besides, the remaining at 1 h in [6] is 80%.

Compound `CCOc1ccc2nc(Sc3ncc([N+](=O)[O-])s3)sc2c1` showed a pIC50 in data set [1] of less than 4.30.

As to `O=[N+]([O-])c1ccc2nc(Sc3ncc([N+](=O)[O-])s3)[nH]c2c1`, the pIC50 in data set [1] is 5.19; in data set [2] it was 5.49.

For the compound `O=[N+]([O-])c1cnc(Sc2nc3cc(Cl)ccc3o2)s1`, the pIC50 in [1] was 4.57; in data set [2], 6.96.

For the compound `Cn1c(Sc2ncc([N+](=O)[O-])s2)nc2ccccc21`, the negative logarithm of the IC50 (pIC50) in [1] is less than 4.30; in [2], 5.82.

Turning to `O=[N+]([O-])c1ccc(Sc2nc3ccccc3o2)c([N+](=O)[O-])c1`, in [1], the pIC50 was less than 4.00.

As for `O=[N+]([O-])c1cnc(Sc2nc3ccc(Cl)cc3s2)s1`, the pIC50 was less than 4.30 in data set [1] and 6.10 in data set [2].

As for `O=[N+]([O-])c1cnc(Sc2nc3cc(Cl)ccc3s2)s1`, the pIC50 in [1] was less than 4.30; in data set [2], less than 6.00.

With `O=[N+]([O-])c1cnc(Sc2nc3cc(C(F)(F)F)ccc3[nH]2)s1`, the pIC50 was 4.69 in [1] and 6.85 in data set [2].
